From PMC5899023 (Nanomedicine : nanotechnology, biology, and medicine, 2018)
Several values for one entry are separate records, joined by “and”; a condition that tells them apart may be missing. Identical values can stand only once. Like-named read-outs stand apart in the source and are kept apart here.

Columns and labels:
[1] = test system: FOM103 normal melanocytes; experiment: MTS cell viability, FOM103; type: cell-based; settings: Melanocyte, 72 h, read-out: IC50 FOM103
How it was run: (§1)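 MTS viability assay. Cells were grown at 37°C in humidified 5% CO2: melanoma lines UACC 903 and 1205 Lu (BRAF V600E) or C8161.Cl9 and MelJuSo (BRAF wild type), or normal […]. 5×10³ cells/well were treated 48 h after seeding for 72 h with rising concentrations of free or nanoliposomal test compound (nanoliposomal: 10–100 μmol/L). IC50 came from 3 independent experiments; group values are averages across the lines.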

Hemolytic activity = type: cell-based; settings: human, human erythrocytes, 5% v/v suspension
How it was run: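 Erythrocytes from fresh EDTA-anticoagulated human blood, separated at 1,500 rpm for 10 min at 4°C using PBS. A 5% v/v suspension in PBS was exposed to free or nanoliposomal test compound (10–40 μmol/L), ethanol or empty liposome (negative controls), or 1% Triton X-100, at 37°C for 60 min. After a 12,000 rpm spin, supernatant A540 was read. % hemolysis = sample A540 / Triton A540 × 100.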

cPLA2 [2] = settings: various in-vitro studies; ref [13], [37]; cited from earlier work
[3] = mouse, in vivo
[4] = 14-day repeated dose study to identify the MTD; settings: for % weight loss at day 14 in Swiss Webster mice: in DMSO, i.p. daily, 14 days
cPLA2 [5] = molecular target: T1, cPLA2 (Homo sapiens, UniProt P47712); experiment: cPLA2 activity assay; type: biochemical
T1 sequence (P47712 1-749): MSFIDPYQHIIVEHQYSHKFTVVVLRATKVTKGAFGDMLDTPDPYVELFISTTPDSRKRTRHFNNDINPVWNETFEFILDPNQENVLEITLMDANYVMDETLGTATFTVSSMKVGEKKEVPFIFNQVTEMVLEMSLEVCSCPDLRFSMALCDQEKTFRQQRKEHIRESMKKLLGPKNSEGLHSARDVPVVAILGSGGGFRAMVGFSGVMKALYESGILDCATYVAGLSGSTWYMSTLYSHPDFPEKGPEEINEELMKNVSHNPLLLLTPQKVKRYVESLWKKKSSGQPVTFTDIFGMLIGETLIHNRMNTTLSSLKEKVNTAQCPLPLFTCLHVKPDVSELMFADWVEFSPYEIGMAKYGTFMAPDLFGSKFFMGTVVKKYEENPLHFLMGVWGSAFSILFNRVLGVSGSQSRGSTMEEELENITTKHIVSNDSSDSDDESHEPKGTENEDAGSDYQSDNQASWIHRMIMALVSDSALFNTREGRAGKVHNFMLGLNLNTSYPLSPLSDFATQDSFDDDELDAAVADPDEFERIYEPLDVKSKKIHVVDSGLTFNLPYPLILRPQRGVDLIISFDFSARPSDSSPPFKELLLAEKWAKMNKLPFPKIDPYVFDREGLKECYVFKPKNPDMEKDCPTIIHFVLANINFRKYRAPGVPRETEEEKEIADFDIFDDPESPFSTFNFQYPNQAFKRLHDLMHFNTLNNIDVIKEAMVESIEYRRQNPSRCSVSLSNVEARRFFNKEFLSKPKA
How it was run: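 Colorimetric cPLA2 assay (commercial kit) on UACC 903 lysate made in Hepes pH 7.4 with 1 mM EDTA. sPLA2 was removed by 30 kDa cutoff filtration and iPLA2 was blocked with bromoenol lactone. Lysate was treated with free or nanoliposomal test compound (0.5–10 μmol/L); DMSO or empty nanoliposome defined 100% activity. Arachidonoyl thio-PC substrate ran for 1 h, then DTNB was added and absorbance read at 414 nm.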

UACC 903 xenograft = UACC 903 xenograft tumor growth in nude mice; type: in vivo; settings: for % in-vivo tumor inhibition at day 21 in Nude mice: in DMSO, i.p.
How it was run: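 Female athymic nude mice aged 3–4 weeks received 1×10⁶ UACC 903 cells in 0.2 mL DMEM/10% FBS subcutaneously above both rib cages. At day 8 (vascularized tumors of 50–75 mm³), mice were randomized (3/group, 2 tumors/mouse) and dosed daily i.p. with free test compound in DMSO (5 or 10 mg/kg) or DMSO vehicle for 3–4 weeks. Tumor dimensions and body weight were taken on alternate days; % inhibition was scored at day 21. Run twice independently.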

[6] = test system: four melanoma cell lines (UACC 903, 1205 Lu, C8161.Cl9, MelJuSo); experiment: MTS cell viability, melanoma cell lines taken together; type: cell-based
How it was run: as §1

[7] = test system: FF2441 normal human fibroblast cell line; experiment: MTS cell viability, FF2441; type: cell-based; settings: FF2441, 72 h, read-out: IC50 FF2441
How it was run: as §1

[8] = test system: 1205 Lu melanoma cell line; experiment: MTS cell viability, 1205 Lu; type: cell-based; settings: Homo sapiens, 72 h, read-out: IC50 1205 Lu
How it was run: as §1

[9] = test system: UACC 903 melanoma cell line; experiment: MTS cell viability, UACC 903; type: cell-based; settings: Homo sapiens, UACC-903, 72 h, read-out: IC50 UACC 903
How it was run: as §1

[10] = test system: C8161.Cl9 melanoma cell line; experiment: MTS cell viability, C8161.Cl9; type: cell-based; settings: 72 h, read-out: IC50 C8161.Cl9
How it was run: as §1

[11] = test system: normal cells FOM103 and FF2441; experiment: MTS cell viability, normal cells taken together; type: cell-based; settings: FF2441, read-out: average IC50 for killing normal FOM103 and FF2441
How it was run: as §1

## CCCCC/C=C\C/C=C\C/C=C\C/C=C\CCCC(=O)C(F)(F)F [ATK, Arachidonyl trifluoromethyl ketone]
[1]
  IC50: 57.9 ± 10.4 µM
Hemolytic activity
  hemolysis at 60 min: 2 to 3%
  hemolysis at 60 min, 40 μmol/L: 2.9%
cPLA2 [2]
  potency in inhibiting cPLA2 over sPLA2 and iPLA2: 500 fold
[3]
  % weight loss at day 14 in Swiss Webster mice: Animal mortality occurred
[4]; 5 mg/kg body weight
  % weight loss at day 14 in Swiss Webster mice: No weight loss
[4]; 10 mg/kg body weight
  % weight loss at day 14 in Swiss Webster mice: 3.1 ± 3.52%
[4]; 15 mg/kg body weight
  % weight loss at day 14 in Swiss Webster mice: 14.5% and 14.5 ± 0.95%
[4]; 20 mg/kg body weight
  % weight loss at day 14 in Swiss Webster mice: Death in 10 days
[4]; 30 mg/kg body weight
  % weight loss at day 14 in Swiss Webster mice: Death in 8 days
[4]; Swiss Webster, mouse, in vivo, ip
  MTD at 14 days: 10 mg/kg
cPLA2 [5]
  IC50: 1.85 µM
UACC 903 xenograft; 5 mg/kg body weight
  % in-vivo tumor inhibition at day 21 in Nude mice: 12.9 ± 6.30%
UACC 903 xenograft; 10 mg/kg body weight
  % in-vivo tumor inhibition at day 21 in Nude mice: 32.5 ± 5.73%
UACC 903 xenograft; 5 and 10 mg/kg i.p. daily in DMSO
  changes in body weight of tumor-bearing mice: did not show any significant changes in body weight
UACC 903 xenograft; free ATK in DMSO, 5 and 10 mg/kg (MTD) i.p. daily, 3-4 weeks
  reduction in tumor volume: approximately 30%
[6]; average melanoma versus average normal cells
  fold more effective at killing melanoma cells than normal cells: 3 fold
[6]; read-out: average IC50 for melanoma cells
  IC50: 22 µM
[7]
  IC50: 63.3 ± 10.3 µM
[8]
  IC50: 26.1 ± 4.4 µM
[9]
  IC50: 26.3 ± 2.1 µM
[10]
  IC50: 18.6 ± 3.1 µM
[11]
  IC50: 60 µM
